Assays:
[1] = Stability of the peptides in solution; format: physicochemical; settings: peptide in solution
[2] = tested on: 3T3-L1 adipocytes; test: Glycerol release from 3T3-L1 adipocytes treated with C26 CM; format: cell-based, mouse; settings: 24 h
[3] = tested on: 3T3-L1 adipocytes; test: LPS-induced glycerol release from 3T3-L1 adipocytes; format: cell-based, mouse; settings: 0.5 µM or 5 µM, 1µg/ml LPS, 24 h
In short: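 3T3-L1 preadipocytes were differentiated with 1 μg/mL insulin, 0.25 μM dexamethasone and 0.5 mM IBMX, then used 8–12 days post-differentiation. Glycerol was measured with a glycerol kit, either directly in culture medium or in Krebs-Ringer buffer (3% BSA, 5 mM glucose) collected over 2 h after a 1 h preincubation. Experiments were repeated at least 2–3 times, each with n ≥3 technical replicates.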

C#CC[C@H](NC(=O)[C@H](CCCCN)NC(=O)[C@H](CCCCN)NC(=O)[C@H](Cc1c[nH]c2ccccc12)NC(=O)[C@H](CCCCN)NC(=O)[C@H](CCSC)NC(=O)[C@H](CCCNC(=N)N)NC(=O)[C@H](CCCNC(=N)N)NC(=O)[C@H](CC(N)=O)NC(=O)[C@H](CCC(N)=O)NC(=O)[C@H](Cc1ccccc1)NC(=O)[C@H](Cc1c[nH]c2ccccc12)NC(=O)[C@@H](NC(=O)[C@H](CCCCN)NC(=O)[C@@H](NC(=O)[C@H](CCC(N)=O)NC(=O)[C@@H](N)CCCNC(=N)N)[C@@H](C)CC)[C@@H](C)CC)C(=O)N[C@@H](CC(N)=O)C(=O)N[C@@H](Cc1c[nH]cn1)C(=O)N[C@H](C(=O)N[C@@H](CCSC)C(=O)N[C@@H](CC(C)C)C(=O)N[C@@H](CC(N)=O)C(=O)N[C@@H](Cc1c[nH]cn1)C(=O)N[C@@H](CC(C)C)C(=O)N[C@@H](Cc1ccc(O)cc1)C(=O)N[C@@H](C)C(=O)N[C@@H](CC(C)C)C(=O)N[C@@H](CO)C(=O)N[C@H](C(=O)N[C@@H](CCCCN)C(=O)N[C@@H](CC(=O)O)C(=O)NCC(=O)N[C@H](C(N)=O)C(C)C)[C@@H](C)CC)C(C)C [Pen-X-ACIP]
Degradation products in mass spectrometry [1]: No degradation products were detected

NC(=O)c1ncn([C@@H]2O[C@H](COP(=O)(O)O)[C@@H](O)[C@H]2O)c1N [AICAR, 5-aminoimidazole-4-carboxamide ribonucleotide]
C26 CM-induced glycerol release ([2]; indicated concentrations of AICAR): reduced C26 CM-induced glycerol release at higher doses

MK8722
LPS-induced glycerol release [3]: inhibited
C26 CM-induced lipolysis (glycerol release) ([2]; 0.5 µM or 5 µM): reduced C26 CM-induced lipolysis dose dependently

Reference: paper PMC10422018 (Molecular Therapy, 2023)
